mABHD4 FP = ABHD4 (mouse) inhibition, primary FP screen | inhibition, % at 8.92 µM | purified mABHD4, FP-Rh probe fluorescence polarization | hit rate 0.54% among 370,000 | AID 720543;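 active = inhibition exceeding the mean over every tested compound plus 3 SD, cut at about 30% in these data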;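 note: 0% = plate median of compound wells and 100% = S159A mutant with DMSO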
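Test system: mABHD4 protein; Read-out basis: % inhibition; Incubation: 45 min + 60 min at 25 °C; Repeats: single replicate; Technique: fluorescence polarization with parallel and perpendicular emission, 525/598 nm; Compound: 8.92 µM, single dose; Benchmarks: full inhibition S159A mutant plus DMSO, zero as sample-well median.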
SIAE inh = human SIAE inhibition, primary screen. SIAE FP-Rh probe binding, fluorescence polarization. inhibition, % at 9.66 µM. Q9HAT2. AID 1053197. hit rate 0.69% among 370,000;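 active = inhibition above a cutoff: mean of compounds within the control limits plus 3 SD of those, cut at about 17% in these data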;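 note: 0% = plate median of compound wells and 100% = probe without SIAE protein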
PRMT1 FP inh = blocks human protein arginine methyltransferase 1; Q99873; recombinant PRMT1, activity-based probe fluorescence polarization; inhibition, % at 2.79 µM; hit rate 1.3% among 370,000; AID 652257;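 active = inhibition above about 21% made by adding two undisclosed values, limit read from the data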
Target sequence (Q99873 whole entry, looked up): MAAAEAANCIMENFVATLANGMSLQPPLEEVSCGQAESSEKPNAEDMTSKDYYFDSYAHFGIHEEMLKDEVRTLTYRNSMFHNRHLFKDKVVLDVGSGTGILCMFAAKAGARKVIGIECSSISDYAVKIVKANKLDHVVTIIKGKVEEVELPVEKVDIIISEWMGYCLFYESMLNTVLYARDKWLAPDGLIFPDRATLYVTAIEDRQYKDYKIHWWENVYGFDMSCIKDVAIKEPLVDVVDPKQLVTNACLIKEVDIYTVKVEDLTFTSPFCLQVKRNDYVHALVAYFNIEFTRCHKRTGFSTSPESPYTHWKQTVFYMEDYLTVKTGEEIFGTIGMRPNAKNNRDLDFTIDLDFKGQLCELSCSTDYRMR
HTRA1 inh = inhibitors of human serine peptidase HTRA1; Q92743; recombinant HTRA1, FP-rhodamine activity-based probe, fluorescence polarization; inhibition, % at 5.96 µM; hit rate 0.5% among 340,000; in the data active = inhibition above about 36%;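 note: 0% = enzyme with DMSO and 100% = wells lacking enzyme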
GASC-1 inh = human JMJD2C demethylase inhibition | Q9H3R0 | inhibition, % at 2.35 µM | hit rate 0.069% among 330,000 | GST-JMJD2C(1-420) H3K9me3 demethylation, DELFIA europium;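 active = more than half of a compound's replicate wells show inhibition beyond 50%, single wells judged on their own value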;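 note: signal counts dimethyl H3K9 product captured on neutravidin plate; 0% = median of DMSO wells and 100% = 0.3 times that DMSO median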
PRMT1 confirm = confirmation of human PRMT1 inhibitors | recombinant His-PRMT1, activity-based probe fluorescence polarization | hit rate 42% among 3,300 | inhibition, % at 2.79 µM | shares compounds with PRMT1 FP inh;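 active = mean inhibition across replicates above the hit cutoff derived for the earlier primary screen, cut at about 22% in these data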
An asterisk follows results filed as active; · = not tested or not shown. An excerpt weighted towards active compounds, which were near 2.4% of everything screened.

SMILES	mABHD4 FP	SIAE inh	PRMT1 FP inh	HTRA1 inh	GASC-1 inh	PRMT1 confirm
CC(=O)Nc1ccc(SCCN2CC[C@@H](C(C)(C)C)CCC2=O)cc1	0	2	41*	1	2	43*
COc1ccc2c(c1OC)C(=O)N1N=C(c3ccc(-c4ccccc4)cc3)CC21 (stereo unspecified)	6	2	-1	2	1	·
Cc1nc(C(F)(F)F)ccc1C(=O)N1CCC1(C)C(=O)Nc1ccc2c(c1)OCO2 (stereo unspecified)	6	-2	-3	·	·	·
N#Cc1ccc2c(=O)n(-c3ccccc3)sc2c1	3	10	78*	5	·	95*
O=C(CCCCCn1c(SCc2ccncc2)nc2ccccc2c1=O)NCc1ccco1	2	1	46*	-9	-13	9
COC/C=C/C1=CC2=CC(=O)C(C)(OC(=O)C3CCCC3)C(=O)C2=CO1 (stereo unspecified)	22	4	46*	28	15	24*
C[C@@H]1CN(c2ccc(N3CCNC[C@@H]3C)cc2C#N)C[C@H](C)O1	-3	4	5	·	·	·
CCN1C(=O)[C@H]2[C@H]3CN=C(SCC(=O)c4ccccc4)N3[C@@](C)(C(=O)OC)[C@H]2C1=O	-4	7	83*	-2	·	73*
Cc1ccc(C)c(Cn2c(=O)n(CCCC(=O)NCc3ccco3)c(=O)c3ccccc32)c1	-1	3	102*	5	-5	-2
Cc1ccccc1N/N=C/c1sc(=O)n(Cc2cccc(C(=O)O)c2)c1Cl	11	-15	75*	7	5	5
Cc1ccc(N=Cc2c(O)n(C)c(=O)n(C)c2=O)nc1	-1	0	29*	2	-3	-5
CN(C)CCn1nnnc1SCC1=C(C(=O)O)N2C(=O)[C@@H](NC(=O)Cc3csc(N)n3)[C@H]2SC1	6	4	46*	4	·	9
CC[n+]1c(/C=C2\C=C(C)CC(C)(C)C2)sc2ccccc21	14	-3	44*	6	1	16
CCNc1nc(NCC)n2c(SCC(=O)Nc3ccccc3F)nnc2n1	4	-6	27*	3	1	19
NC(=O)c1sc2nc(N3CCOCC3)c3c(c2c1N)CCCC3	6	2	26*	-5	3	16
O=C1OC(/C(=C\Nc2ccc(F)cc2F)[N+](=O)[O-])c2ccccc21 (stereo unspecified)	1	2	12	2	-1	·
CC(=O)CC[C@H]1CC[C@]2(CCCN(C(=O)c3ccc4ccccc4n3)C2)O1	2	-4	0	·	·	·
Cc1ccc(NC(=O)/C(=C\c2ccco2)NC(=O)c2ccco2)cc1	17	4	19	-1	-6	·
C=CCN1C(=O)N/C(=C/c2ccc(C)o2)C1=O	3	-3	63*	6	-13	29*
Cc1ccc(Nc2c(F)cccc2Cl)c(CC(=O)O)c1	2	2	-5	·	·	·
Cc1ccc(C)c(S(=O)(=O)Nc2ccc3scnc3c2)c1	-3	0	35*	-3	-9	7
CCCCCCCCN1C(=O)[C@H](CC(=O)NCCCCc2ccccc2)C[C@@]2(C(=O)OC)CC(C)(C)CC=C12	4	2	-1	·	·	·
Cc1c(C(=O)NCc2cccs2)oc2ccc(Br)cc12	-5	-1	4	-34	-5	·
O=C(Nc1cccc(N2C(=O)C=CC2=O)c1)c1cccs1	-15	-21	86*	-68	6	94*
Clc1nssc1=Nc1ccc(Br)cc1	4	10	72*	4	-2	93*
SMILES	mABHD4 FP	SIAE inh	PRMT1 FP inh	HTRA1 inh	GASC-1 inh	PRMT1 confirm
Cc1cc(C)n(CCc2nc(-c3ccco3)cs2)n1	4	7	40*	9	-3	57*
CCN=C1SC(CC(=O)Nc2ccc(C(F)(F)F)cc2)C(=O)N1CC (stereo unspecified)	-2	-6	-1	1	5	·
CC(OC(=O)c1cccc(Cl)c1)C(=O)NC1CCCCC1C (stereo unspecified)	-1	-2	13	1	1	·
Cc1nc(SC2CC(=O)N(c3ccccc3)C2=O)n[nH]1 (stereo unspecified)	0	2	50*	9	-7	63*
O=C1c2ccccc2C(c2nc3ccccc3[nH]2)N1c1ccccn1 (stereo unspecified)	-2	6	6	·	·	·
O=C(NC(=S)NC1CCSC1=O)c1ccccc1Cl (stereo unspecified)	-5	6	26*	2	15	1
O=C(O)c1cccc(Cn2c(Cl)c(/C=N/NC(=O)c3cccc(O)c3)sc2=O)c1	-9	-1	4	1	-2	·
O=C1C2C3C=CC(CO)(O3)C2C(=O)N1c1ccccc1-c1ccccc1 (stereo unspecified)	·	·	·	-10	2	·
N#CC1=C(N)S[C@@H](C(=O)c2ccc(F)cc2)[C@@H]1c1cccs1	26	4	35*	-17	8	1
Cc1nc(SCc2ccc(O)c([N+](=O)[O-])c2)c([N+](=O)[O-])[nH]1	25	4	35*	0	4	-3
O=C(CSc1nc2ccccc2n1Cc1ccccc1Cl)NN=C/C(Br)=C/c1ccccc1	-6	-9	2	·	·	·
Cn1c(N)c(C(=O)CCc2ccccc2)c(=O)n(C)c1=O	2	0	-10	·	·	·
COc1cccc(CNc2nc(NC(C)C)nc3ccsc23)c1	-3	0	0	·	·	·
COc1ccc(-c2cc(C(F)(F)F)nc(N3CCN(C)CC3)n2)cc1OC	4	1	-1	-2	-2	·
O=S1(=O)CCN(Cc2ccncc2)CC1	3	4	-1	11	·	·
Nc1cccnc1Sc1ccc(Cl)cc1	1	2	-2	1	3	·
O=C(NCc1ccc2c(c1)OCO2)c1ccccc1Cl	-2	-3	-2	3	-24	·
O=C(CN1CCN(c2ccc(O)cc2)CC1)NC(c1ccccc1)c1ccccc1	17	4	25*	9	-22	8
CC(C)C[C@H]1COc2cccc(F)c2S(=O)(=O)N1Cc1cn(Cc2ccc(Cl)cc2)nn1	-18	-3	-1	·	·	·
COc1ccc(OC)c(NC(=O)CSc2sc3c(O)cc(=O)[nH]c3c2C#N)c1	12	-8	26*	-11	16	13
O=c1ccc2ccc(O)cc2o1	3	3	2	3	·	·
O=[n+]1c2c(n([O-])c3cc(F)c(N4CCCC4)cc31)CCC2	9	-9	35*	4	17	47*
CC(C)(C)N(Cc1cn(Cc2ccccc2)nn1)S(=O)(=O)c1ccc(N2CCCCC2)cc1Br	-10	-4	-1	·	·	·
